Assay results taken from the RNAGym collection of RNA variant scans (doi:10.1126/science.aae0568).
Fewer inactive variants are shown than the library holds.

B1: tRNA (parent)
chain: GUUCCGUUGGCGUAAUGGUAACGCGUCUCCCUCCUAAGGAGAAGACUGCGGGUUCGAGUCCCGUACGGAACG

Variants of: B1
Assay: yeast fitness relative to wild type (ratio to wild type); higher = fitter; tRNA-Arg(CCU), competitive growth, 37 C, YPD
Outline: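 Amplicons of the tRNA-Arg(CCU) gene were sequenced, 100-nucleotide paired-end, from the start population and from each end population of a pooled yeast competition. The competition, in six parallel replicates, lasted 24 hours in YPD at 37°C. Fitness relative to wild type was calculated from changes in genotype frequencies. Genotypes had to have ≥ 100 starting reads, and estimates < 0.5 were set to 0.5.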

Compared with GUUCCGUUGGCGUAAUGGUGACGCGUCUCCCUCCUAAGGAGAAGACUGCGGGUUCGAGUCCCGUACCGAACG [A20G G67C], GUUCCGUUGGCGUAGUGGUAACGGGUCUCCCUCCUAAGGAGAAGACUGCGGGUUCGAGUCCCGUCCGGAACG [A15G C24G A65C] is lower in yeast fitness: 0.861 for the first, at most 0.5 for the second.

Compared with GUUCCGUUGGCGUAAUGGUAACGAGUCUCCCUCCUAAGGAGAUGACUACGGGUUCGAGUCCCGUACGGAACG [C24A A43U G48A], GUUCCAUUGGCGUAAUGGUAACGCGUCUCCCUCCUAAGGAGAAGACUGUGGGUUUGAGUCCCGUACGGAACG [G6A C49U C55U] is higher in yeast fitness: at most 0.5 for the first, 0.561 for the second.

Compared with GUUCCGUUGGCGUAAUGGUAACACGUCUUCUUCCUAAGGAGGAGACUGCGGGUUCGAGUCACGUACGGAACG [G23A C29U C31U A42G C61A], GUUCCGUUGGCGUAAUGGUAACGCGUCUCCCUCCUAAGGCGAAGACUGCGGGUUCGAGUCCCGUAAGGAACG [A40C C66A] is higher in yeast fitness: at most 0.5 for the first, 0.755 for the second.

Compared with GUUCCGUUGGCGUAAUGGUAACGCGUCUCCCUCCUAAGGAGAAGACUGCGGGCUCGUGACCCGUAUGGAACG [U53C A57U U59A C66U], GUUCCGUUGGCGUCAUGGUAACGCGUUUCCUUACUAAGGAGAAGACUGCGGGUUUGAGUCCCGUACGGAACG [A14C C27U C31U C33A C55U] is lower in yeast fitness: 0.535 for the first, at most 0.5 for the second.

Compared with GUUCCGAUGGCGUAAUGGGAACGCGCCUGCCUCCUAAGGAGAAGACUGCGGGUUCGAGUCCCGUACGGAACG [U7A U19G U26C C29G], GUUCCGUUGGCAUAAUGGUAACGCAUCUCCCUCCUAAGGAGAAGACUGCGGGUUCGAGUCCCGUGCGGAACG [G12A G25A A65G] is higher in yeast fitness: at most 0.5 for the first, 0.682 for the second.

Compared with GUUCCGUUGGCGUAAUGGUAACGCGUCUCCCCCCUAAGGAGAAGACUGCGGGUUCGAGUCCCGUACGGUACG [U32C A69U], GUUCCGUUGGCGUAAUGGUAACGCGUCUCCCUCCUUAGGAGAAGACUGCGCGCUCGAGUCCCGUACGGAACG [A36U G51C U53C] is lower in yeast fitness: 0.926 for the first, at most 0.5 for the second.

Compared with GUUCCGUUGGCGUAAAGGAAACGCGUCUCCCUCCUAAGGAGAAGAUUGCGGGUUCGAGUCCCGUACGGAACG [U16A U19A C46U], GUUCCGUUGGCGUAAUGGUCCCGCGUCUCCCUCCUAAGGAGAAGACUGCGGGUUCGAGUCCCGUACGGAACG [A20C A21C] is lower in yeast fitness: 1 for the first, 0.608 for the second.

Going from GUUCCGUUGACGUAAUGGUAACGCGUCUCCCUCCUAAGGAGAAGACUGCGGAUUCGGGUCCCGUAUGGAACG [G10A G52A A57G C66U] to GGUCCGUUGGCGUAAUGGUAACGCGUCUCCCUCCUAAGGAGAAGACUGCGGGUUCGACUCCCGUACGGAACG [U2G G58C], the yeast fitness rises from at most 0.5 to 0.755.

GUUCCGUCGGCGUAAUGGUAACGCGUCUCCUUCCUAAGGAGAUGACUACGGGAUCGAGUCCCGUACGGAACG [U8C C31U A43U G48A U53A] and GUUCCGUUGGCGUAAUGGUAACGCGUCUCCCUCCUACGGAGAAGACUGUGGGUUUGAGUCCCAUACCGAACG [A37C C49U C55U G63A G67C] cannot be ordered by yeast fitness: at most 0.5 for the first, at most 0.5 for the second.

GUUCCGUUGGCGUAAUGGUAACGCGUCUCCCUCCUAAGGAAAAGACUGCGCGUUCGAGUCCCGUACGGAACG [G41A G51C] and GUUCCGAUGACGUAUUGGUAACGCGUCUCCCUCCUAAGGAGAAGAAUGCGGGUUCGAGUCCCGUACGGAACG [U7A G10A A15U C46A] cannot be ordered by yeast fitness: at most 0.5 for the first, at most 0.5 for the second.

First: GUUCCGUUGGCGUAAUGGUAACGCGUCUCCCUCCUGAGGAGAAGACUGCCGGUUCGAGUCCCGCACGGAACG [A36G G50C U64C]
Second: GUUCCGUUGGCGUAAUGGUAACGCGUCUCCCUCCUAAGGAGAAGACCGCGGGUUCGAGUCCCGUUCGGAACG [U47C A65U]
The yeast fitness of the first is higher: 1.18 for the first, 0.998 for the second.

First: GUUCCGAUGGGGUAAUGGUAACGCGUCUCCGCCCUAAGGAGAUGACUGCGGGUUCGAGUCCCGUACGGAACG [U7A C11G C31G U32C A43U]
Second: GUUCCGUUGGCGUCAUGGUAACGCGCCUUCCUCCUAAGGAGAGGACUGCGGGUUCGAGUCCCGUACGGAACG [A14C U26C C29U A43G]
The yeast fitness of the first is lower: at most 0.5 for the first, 0.59 for the second.

Compared with GUUCCGUUGGCGUAAUGGUAACGCGUCUCCCUCCUAUGGAGAAGACUGCGGGUUCGCGUCCCGUACGGUCCG [A37U A57C A69U A70C], GCUCCGUUGGCGUAAUGGCAACGCGUCUCCCUCCUAGGGAGAAGACUGCGGGUUCGAGUCCCGUACGGAACG [U2C U19C A37G] is lower in yeast fitness: 0.775 for the first, at most 0.5 for the second.

Compared with GUUCUGUUGGCGUAAUGGUAACGCGUCUCCCUCGUAAGGAGAAGACUGCGGGUUCGAGUCCCGUCCGGAACG [C5U C34G A65C], GUUCCGUUGGCGUAAUGGUAACGCGUCUCCCUCCUAAAGAGAAGACUGCGGGUUCGGGUCCCGUACGGAACG [G38A A57G] is higher in yeast fitness: 0.525 for the first, 0.854 for the second.

First: GUUCCGCUGGGGUAAUGGUAACGUGUCUCCCUCCUAAGGAGAAGACUACGGGUUCGAGUCCCGUAUGGACCG [U7C C11G C24U G48A C66U A70C]
Second: GUUCCGUUGGCGUAAUGGUGACGCGUCUCCCACCUAAGGAGAAGACUGCGGGUUCGAGUCCCGUACGGAACG [A20G U32A]
The yeast fitness of the first is lower: at most 0.5 for the first, 0.719 for the second.

First: GUUCCGUUGGCAUAAUGGUAACGCGUCUCCCUCCUAAGGAGCAGACUGCGGAUUCGAGUCCCGUACGGAACG [G12A A42C G52A]
Second: GUUCCGUUGGCGUAAUGGUAACGCGUCUCCCUCCUAAGGAGAAGCCUGCGGGUUCGAGUCCCCCACGGAACG [A45C G63C U64C]
The yeast fitness of the first is higher: 0.585 for the first, at most 0.5 for the second.

Compared with GUUCCGUUAGCGUAAUGGUAACGCGUCUCCCUCCUAAGGAGAAGACUGCGGGUUCAAGUCCCGUACAGAACG [G9A G56A G67A], GUUCCGUUGGCGUAAUGGUAACGCGUAUCCCUCCUUUGGAGAAGACUGCGGGUUCGAGUCCCGUUCGGAGCG [C27A A36U A37U A65U A70G] is lower in yeast fitness: 0.632 for the first, at most 0.5 for the second.

First: GUUCCGUUGGCGUACUGGUAACGCGUCUCCGUCCUAAGGAGAAGACUGUGGGUUCGAGUCCCGCACAGAACG [A15C C31G C49U U64C G67A]
Second: GUUCCGUUGGCGUAAUGGUAACGCGUCUCCCUUCUGAGGAGAAGACUGCGGGUUCGAGUCCCGUACGGAACG [C33U A36G]
The yeast fitness of the first is lower: at most 0.5 for the first, 0.662 for the second.

With GUUCCGUAGGCGUAAUAGUAACGCGUCUCCCACCUAAGGAGAGGACUGCGGGUUCGAGUCCCGUACGGAACG [U8A G17A U32A A43G] the yeast fitness was at most 0.5.
